From publication PMC4589464 (Hepatology (Baltimore, Md.), 2015)
“Also recorded” adds a separate entry of the source. Where a name gives a salt, the structure may show the parent alone. Read-outs that look alike come from different tables or passages of the source.

Columns and labels:
[1] = Cytotoxicity in MT-4 cells; type: cell-based; conditions: human
HBV [2] = assay: microbe, parasite or virus in culture; conditions: Hepatitis B virus, HepG2 2.2.15, 288 h, read-out: IC50 against Anti-HBV
in vitro = type: cell-based; conditions: human
HBV [3] = conditions: for S.I. with Anti-HBV (CC50/IC50): HepG2 2.2.15 cells
HepG2 cells = type: cell-based; conditions: up to 100 μM; for mtDNA synthesis / mtDNA levels / L-lactate levels in culture medium: 12 days culture; for mtDNA synthesis / mtDNA levels: real-time mtDNA-PCR; for viable cell numbers (MTT assay): day 5 of culture
HIV-1 = conditions: read-out: in vitro anti-HIV-1 IC90 concentration; cited from earlier work
[4] = intraperitoneal administration 20 mg/kg; cited from earlier work
[5] = system: HBVETV-R^L180M/S202G/M204V; assay: HBVETV-R viremia in hu-liver-chimeric-uPA+/+/SCID+/+ mice; type: in vivo; conditions: for effect on HBVETV-R^L180M/S202G/M204V viremia: 0.02 mg/kg/day oral once daily; for effect on HBVETV-R^L180M/S202G/M204V viremia / greatest magnitude of viremia reduction: 14 days; for greatest magnitude of viremia reduction: HBVETV-R-infected mice, 0.02 mg/kg/day oral, average of two mice; for difference in viremia reduction magnitude between HBV^WT and HBVETV-R^L180M/S202G/M204V: mouse model
Summary of the method: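 Human-liver-chimeric uPA+/+/SCID+/+ mice (SCID, uPA-transgenic, liver partly repopulated with human hepatocytes) were inoculated with the HBV variant. Dosing began 8 weeks later, once daily at 0.02 mg/kg/day for 14 days. Serum viremia was followed as log10 copies/ml change from baseline, along with serum human albumin and body weight per mouse. Livers were examined histologically at the end of dosing.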

HBV^WT [6] = assay: HBV^WT viremia in hu-liver-chimeric-uPA+/+/SCID+/+ mice; type: in vivo; conditions: 0.02 mg/kg/day oral, 14 days; for greatest magnitude of serum HBV-DNA level reduction: HBV^WT-infected mice
HBVADV-R^A181T/N236T = assay: Southern blot assay, Huh-7 cells transfected with ADV-resistant HBV plasmid; type: cell-based; conditions: Hepatitis B virus, Huh-7, read-out: IC50 against HBVADV-R^A181T/N236T
Summary of the method: (§1)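 Huh-7 cells were transfected with the HBV variant-containing plasmid and cultured with a range of test compound concentrations. Core-associated HBV DNA was extracted and detected by Southern blot hybridization. IC50 was calculated from the change in signal density, generally averaged over two experiments. The fold change was taken relative to the IC50 against wild-type HBV plasmid.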

[7] = Serum human albumin and body weight monitoring of treated HBV-infected mice; type: in vivo; conditions: 0.02 mg/kg/day; for serum human albumin (h-albumin) levels: HBV^WT-infected mice; for body weights: treated mice, 14 days
[8] = system: HBVETV-R^L180M/S202G/M204V; assay: Southern blot assay, Huh-7 cells transfected with ETV-resistant HBV plasmid; type: cell-based; conditions: Hepatitis B virus, Huh-7, read-out: IC50 against HBVETV-R^L180M/S202G/M204V
Summary of the method: as §1

HIV-2 strains = assay: Activity against HIV-2 strains; type: cell-based; conditions: Table S1
HBV^WT [9] = assay: Southern blot assay, Huh-7 cells transfected with pHBV^WT; type: cell-based; conditions: Hepatitis B virus
[10] = cited from earlier work
[11] = type: in vivo; conditions: hu-liver-chimeric mice, 14-day administration
[12] = Huh-7, read-out: IC50 against HBV^WT
[13] = Huh-7, read-out: IC50 against HBV^WT (Southern blot)

| Compound | IC50 (HBV [2]) [nM] | S.I. with Anti-HIV-1 (CC50/IC50) (HIV-1NL4-3; MT-4 cells) | CC50 (in vitro) [µM] | S.I. with Anti-HBV (CC50/IC50) (HBV [3]) | CC50 [1] [µM] | other results |
| --- | --- | --- | --- | --- | --- | --- |
| CC(C)OC(=O)OCOP(=O)(CO[C@H](C)Cn1cnc2c(N)ncnc21)OCOC(=O)OC(C)C [TDF, tenofovir disoproxil fumarate] | 40 ± 10 | 70 | > 100 | > 2,500 | – | CC50 ([1]; MT-4 cells): 40.4 ± 11.3 µM |
| Nc1ccn([C@H]2CC[C@@H](CO)O2)c(=O)n1 [ddC, 2′,3′-dideoxycytidine] | 750 ± 120 | > 300 | > 100 | > 130 | – | CC50 ([1]; MT-4 cells): > 100 µM; mtDNA synthesis / mtDNA levels (HepG2 cells): significantly decreased mtDNA synthesis at 1 μM and beyond; L-lactate levels in culture medium (HepG2 cells): without causing any significant decrease in L-lactate amounts or viable cell numbers; viable cell numbers (MTT assay) (HepG2 cells): without causing any significant decrease in L-lactate amounts or viable cell numbers |
| Cc1cn([C@H]2C[C@H](N=[N+]=[N-])[C@@H](CO)O2)c(=O)[nH]c1=O [AZT, 3′-azido-3′-deoxythymidine] | > 100000 | 1,020 | > 100 | – | 30.5 ± 3.1 | – |
| C#C[C@]1(CO)O[C@@H](n2cnc3c(N)nc(F)nc32)C[C@@H]1O [EFdA, 4′-ethynyl-2-fluoro-2′-deoxyadenosine] | 160 ± 30 | 64,000 | > 100 | > 630 | 19.2 ± 5.9 | IC90 (HIV-1): ~5 nM; maximal concentration [4]: 4 µg/mL; time of maximal concentration [4]: 30 min |
| N#C[C@]1(CO)O[C@@H](n2cnc3c(N)nc(N)nc32)C[C@@H]1O [CAdA, 4′-C-cyano-2-amino-2′-deoxyadenosine] | 0.4 ± 0.2 | 8,750 | 3.8 ± 1 | 9,500 | 3.5 ± 1.2 | effect on HBVETV-R^L180M/S202G/M204V viremia [5]: significant level of viremia reduction by day 7; greatest magnitude of viremia reduction [5]: -1.4 log10 copies/ml; difference in viremia reduction magnitude between HBV^WT and HBVETV-R^L180M/S202G/M204V [5]: 30 fold; mtDNA synthesis / mtDNA levels (HepG2 cells): significantly lowered the levels of mtDNA; L-lactate levels in culture medium (HepG2 cells): severely lowered the levels of L-lactate and viable cell numbers; viable cell numbers (MTT assay) (HepG2 cells): severely lowered the levels of L-lactate and viable cell numbers; effect on HBV^WT viremia (HBV^WT [6]): significantly blocked the replication of HBV; greatest magnitude of serum HBV-DNA level reduction (HBV^WT [6]): -2.9 log10 copies/ml; IC50 (HBVADV-R^A181T/N236T): 90 ± 70 nM; serum human albumin (h-albumin) levels [7]: moderately decreased h-albumin levels; body weights [7]: no significant difference in body weights; IC50 [8]: 70 ± 10 nM; activity against HIV-2 strains (HIV-2 strains): potent activity against HIV-2 strains; IC50 (HBV^WT [9]; [12]): 7 ± 10 nM; IC50 (HBV^WT [9]; [13]): 7.2 nM |
| C#C[C@@]1(CO)C=C[C@H](n2cc(C)c(=O)[nH]c2=O)O1 [Ed4T, 2′,3′-didehydro-3′-deoxy-4′-ethynylthymidine] | > 100000 | > 380 | > 100 | – | > 100 | – |
| Nc1ccn([C@@H]2CS[C@H](CO)O2)c(=O)n1 [3TC, lamivudine] | 30 ± 10 | > 340 | > 100 | > 3,300 | > 100 | – |
| Cc1cn([C@@H]2C[C@@H](O)[C@H](CO)O2)c(=O)[nH]c1=O [LdT, telbivudine] | 7 ± 1 | – | > 100 | > 14,000 | > 100 | – |
| Cc1cn([C@H]2C=C[C@@H](CO)O2)c(=O)[nH]c1=O [d4T, 2′,3′-didehydro-3′-deoxythymidine] | > 100000 | – | > 100 | – | > 100 | S.I. with Anti-HIV-1 (CC50/IC50) (HIV-1NL4-3): > 150 |
| OC[C@@H]1CC[C@H](n2cnc3c(O)ncnc32)O1 [ddI, 2′,3′-dideoxyinosine] | 3700 ± 700 | – | > 100 | – | > 100 | – |
| Nc1nc(NC2CC2)c2ncn([C@H]3C=C[C@@H](CO)C3)c2n1 [ABC, abacavir] | 3900 ± 1000 | > 170 | > 100 | > 26 | > 100 | – |
| C#C[C@]1(COP(=O)(O)OP(=O)(O)OP(=O)(O)O)O[C@@H](n2cnc3c(N)nc(F)nc32)C[C@@H]1O [EFdA-TP] | – | – | – | – | – | half-life [10]: ≥ 17 h |
| C=C1[C@H](CO)[C@@H](O)C[C@@H]1n1cnc2c(=O)[nH]c(N)nc21 [ETV, entecavir] | 0.7 ± 0.2 | 38 | > 100 | > 140,000 | 39.1 ± 8.7 | effect on HBVETV-R^L180M/S202G/M204V viremia [5]: completely failed to reduce; also recorded: essentially no reduction; mtDNA synthesis / mtDNA levels (HepG2 cells): no reduction of mtDNA synthesis was observed; L-lactate levels in culture medium (HepG2 cells): no L-lactate level changes were identified; viable cell numbers (MTT assay) (HepG2 cells): slight and moderate decreases in the cell viability; effect on HBV^WT viremia (HBV^WT [6]): viremia levels significantly went down; IC50 (HBVADV-R^A181T/N236T): 180 nM; serum human albumin (h-albumin) levels [7]: comparable decrease of h-albumin levels; body weights [7]: no significant difference in body weights; IC50 [8]: > 1000 nM; IC50 (HBV^WT [9]; [12]): 14 ± 8 nM; IC50 (HBV^WT [9]; [13]): 14.1 nM; number of HBV copies in HepG2 2.2.15 cells (HBV [3]; at 100 nM, 12-day culture, cells alone 9.0 × 10^5 copies/well): ~ 0.9 × 10^5 copies/well |
| N#C[C@]1(CO)O[C@@H](n2cnc3c(=O)[nH]c(N)nc32)C[C@@H]1O [CdG, 4′-C-cyano-2′-deoxyguanosine] | 0.4 ± 0.1 | 7,000 | 3.2 ± 0.7 | 8,000 | 2.8 ± 0.9 | effect on HBVETV-R^L180M/S202G/M204V viremia [5]: significant level of viremia reduction by day 7; greatest magnitude of viremia reduction [5]: -1.2 log10 copies/ml; difference in viremia reduction magnitude between HBV^WT and HBVETV-R^L180M/S202G/M204V [5]: 30 fold; mtDNA synthesis / mtDNA levels (HepG2 cells): significantly lowered the levels of mtDNA; L-lactate levels in culture medium (HepG2 cells): severely lowered the levels of L-lactate and viable cell numbers; viable cell numbers (MTT assay) (HepG2 cells): severely lowered the levels of L-lactate and viable cell numbers; effect on HBV^WT viremia (HBV^WT [6]): significantly blocked the replication of HBV; greatest magnitude of serum HBV-DNA level reduction (HBV^WT [6]): -2.7 log10 copies/ml; IC50 (HBVADV-R^A181T/N236T): 40 ± 20 nM; serum human albumin (h-albumin) levels [7]: moderately decreased h-albumin levels; body weights [7]: no significant difference in body weights; IC50 [8]: 40 ± 30 nM; activity against HIV-2 strains (HIV-2 strains): potent activity against HIV-2 strains; IC50 (HBV^WT [9]; [12]): 10 ± 2 nM; IC50 (HBV^WT [9]; [13]): 9.8 nM; liver toxicity [11]: no significant liver toxicity or general toxicity |
